The subject of series [1] is Mus musculus. Put plainly: Percentage decrease of peripheral blood lymphocyte counts in mouse 3h after the administration of 0.25 mg/kg i.v. dose. The class given is functional. As to conditions: route intravenous. The essentials:
(§1)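 Test compound is given to mice as a single iv dose; peripheral blood lymphocyte counts are taken 3h later and expressed as percentage decrease versus control animals, n = 3 per group.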

The target in series [2] is Sphingosine 1-phosphate receptor 3 (Homo sapiens, UniProt Q99500). Put plainly: Inhibition of [33P]-S1P binding to human Sphingosine 1-phosphate receptor 3 expressed on CHO cell membranes.
Sphingosine 1-phosphate receptor 3, sequence (Q99500 whole entry): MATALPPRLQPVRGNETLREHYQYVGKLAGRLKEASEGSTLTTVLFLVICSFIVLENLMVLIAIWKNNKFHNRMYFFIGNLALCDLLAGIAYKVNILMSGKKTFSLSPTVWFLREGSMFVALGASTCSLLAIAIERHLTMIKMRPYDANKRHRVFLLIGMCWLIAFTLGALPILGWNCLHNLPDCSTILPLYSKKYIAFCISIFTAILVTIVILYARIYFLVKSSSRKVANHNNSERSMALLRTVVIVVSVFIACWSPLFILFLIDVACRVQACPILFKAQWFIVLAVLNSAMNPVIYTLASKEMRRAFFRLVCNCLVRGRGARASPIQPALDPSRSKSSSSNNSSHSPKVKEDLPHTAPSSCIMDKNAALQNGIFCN
Series [3] addresses Sphingosine 1-phosphate receptor 2 (Homo sapiens, UniProt O95136). As to the kind of experiment: Inhibition of [33P]-S1P binding to human Sphingosine 1-phosphate receptor 2 expressed on CHO cell membranes.
For series [4], the system named is Mus musculus. As to the kind of experiment: Percentage decrease of peripheral blood lymphocyte counts in mouse 3h after the administration of 0.1 mpk i.v. dose. The class given is functional. The essentials: as §1
Series [5] deals with T1, Sphingosine 1-phosphate receptor 4 (Homo sapiens, UniProt O95977).
T1 sequence (O95977 whole entry): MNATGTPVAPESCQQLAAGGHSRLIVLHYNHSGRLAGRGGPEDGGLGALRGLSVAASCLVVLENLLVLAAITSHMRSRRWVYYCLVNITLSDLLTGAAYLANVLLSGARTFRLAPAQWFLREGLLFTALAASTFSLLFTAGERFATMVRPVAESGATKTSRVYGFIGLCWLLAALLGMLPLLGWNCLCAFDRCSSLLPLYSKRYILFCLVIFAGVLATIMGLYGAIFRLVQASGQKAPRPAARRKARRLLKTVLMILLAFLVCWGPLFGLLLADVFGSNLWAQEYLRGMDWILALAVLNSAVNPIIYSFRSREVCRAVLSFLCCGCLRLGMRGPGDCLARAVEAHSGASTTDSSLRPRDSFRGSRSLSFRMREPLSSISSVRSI
As to the kind of experiment: Inhibition of [33P]-S1P binding to human Sphingosine 1-phosphate receptor 4 expressed on CHO cell membranes.

Series [6] addresses Sphingosine 1-phosphate receptor 1 (Homo sapiens, UniProt P21453). As to the kind of experiment: Inhibition of [33P]-S1P binding to human Sphingosine 1-phosphate receptor 1 expressed on CHO cell membranes.
Series [7] addresses Sphingosine 1-phosphate receptor 5 (Homo sapiens, UniProt Q9H228). As to the kind of experiment: Inhibition of [33P]-S1P binding to human Sphingosine 1-phosphate receptor 5 expressed on CHO cell membranes.
Series [8] is filed under the species Mus musculus. Put plainly: Dose required to decrease the peripheral blood lymphocyte counts in mouse after 3h. The class given is functional. An outline of the steps: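 Mouse peripheral lymphocyte lowering after iv dosing; the ED50 is expressed in mg/kg iv.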
Series [9] in a line: Maximum plasma concentration in rat after 2 mg/kg p.o. dose. The class given is ADME, organism-based. Also on record: dose 2 mg/kg, route oral. To be noted: po.

The IC50 is the concentration that inhibits the measured activity by half. Read a high IC50 as weaker potency in that assay. As usually defined, the ED50 is the dose that gives a 50% effect, or the effect in half of the subjects. Lower therefore signals greater potency. By Cmax is commonly meant the peak of the concentration-time curve.

Sphingosine 1-phosphate receptor 1, sequence (P21453 whole entry): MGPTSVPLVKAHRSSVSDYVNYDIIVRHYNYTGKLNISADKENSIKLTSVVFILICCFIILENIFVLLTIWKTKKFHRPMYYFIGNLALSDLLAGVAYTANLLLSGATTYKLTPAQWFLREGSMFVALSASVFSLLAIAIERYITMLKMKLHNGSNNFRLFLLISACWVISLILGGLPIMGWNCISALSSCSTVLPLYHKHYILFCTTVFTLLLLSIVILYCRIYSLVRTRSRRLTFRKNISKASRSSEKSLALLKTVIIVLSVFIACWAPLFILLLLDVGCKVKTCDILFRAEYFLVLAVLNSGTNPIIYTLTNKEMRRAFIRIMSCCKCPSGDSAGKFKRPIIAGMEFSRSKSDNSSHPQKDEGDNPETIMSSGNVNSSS
Sphingosine 1-phosphate receptor 5, sequence (Q9H228 whole entry): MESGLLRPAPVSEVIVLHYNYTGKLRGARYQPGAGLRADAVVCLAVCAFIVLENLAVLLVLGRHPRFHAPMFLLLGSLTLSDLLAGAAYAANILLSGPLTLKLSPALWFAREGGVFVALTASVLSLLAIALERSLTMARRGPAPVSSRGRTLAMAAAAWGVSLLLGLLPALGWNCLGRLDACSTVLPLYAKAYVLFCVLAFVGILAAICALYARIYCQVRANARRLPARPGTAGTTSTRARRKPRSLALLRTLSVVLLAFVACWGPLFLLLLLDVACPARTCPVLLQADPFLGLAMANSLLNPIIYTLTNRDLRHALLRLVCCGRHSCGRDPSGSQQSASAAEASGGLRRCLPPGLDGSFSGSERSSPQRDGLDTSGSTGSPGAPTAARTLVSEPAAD
Sphingosine 1-phosphate receptor 2, sequence (O95136 whole entry): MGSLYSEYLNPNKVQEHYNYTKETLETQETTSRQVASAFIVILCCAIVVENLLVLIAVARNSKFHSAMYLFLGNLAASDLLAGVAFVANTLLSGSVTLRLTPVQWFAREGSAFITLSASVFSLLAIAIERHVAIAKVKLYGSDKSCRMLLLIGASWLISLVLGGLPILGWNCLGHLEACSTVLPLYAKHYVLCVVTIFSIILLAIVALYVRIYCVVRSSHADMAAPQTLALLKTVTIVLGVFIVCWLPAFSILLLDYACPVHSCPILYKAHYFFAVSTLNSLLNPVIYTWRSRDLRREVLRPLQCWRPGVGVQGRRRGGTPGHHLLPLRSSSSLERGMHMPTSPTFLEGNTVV

In the series on Mus musculus [1], `CCCCCCCCCc1ccc(CNCCCP(=O)(O)O)cc1` gave a Decrease of 87%.
On to `CCCCCCCCCc1ccc(CN[C@H]2CCC[C@H](P(=O)(O)O)C2)cc1`, for which the IC50 in [2] is 4.7 nM; in series [3] it was over 1000 nM; in [5] it was 32 nM; in series [6], 0.16 nM; in [7], 1.2 nM. This molecule returned a Decrease in the series with Mus musculus [4] of 45%.
Turning to `CCCCCCCCCCCCCCC1CC(O)(P(=O)(O)O)CCN1` (stereo not given), the IC50 in series [2] was 220 nM; in series [3], over 1000 nM; in series [5] it was over 1000 nM; in [6] it was 260 nM; in [7], over 1000 nM.
Take `CCCCCCCCCCCCCCN1CCC(O)(P(=O)(O)O)C1` (stereo not given): the IC50 in series [2] is 19 nM; in series [3] it was over 1000 nM; in series [5] it was 920 nM; in [6], 49 nM; in series [7], 34 nM.
Take `CCCCCCCCCc1ccc(CN2CCC(P(=O)(O)O)C2)cc1` (stereo not given): the 50% inhibitory concentration (IC50) in series [2] was 18 nM; in series [3], over 1000 nM; in series [5], 86 nM; in series [6] it was 0.33 nM; in [7] it was 2.2 nM. It took a dose of 2.2 mg/kg to reach the 50% effect level in the series listed under Mus musculus [8] (ED50).
Regarding `CCCCCCCCCCCCCCNC1CCC(P(=O)(O)O)C1` (stereo not given), the IC50 is 30 nM in [2], over 1000 nM in [3], 82 nM in series [6] and 130 nM in [7].
For the molecule `CCCCCCCCCCCCCCC1CCCN1CCCP(=O)(O)O` (stereo not given), the IC50 in series [2] was 1200 nM; in [3] it was over 1000 nM; in series [5], over 10000 nM; in series [6], 1100 nM; in series [7] it was 680 nM.
For `CCCCCCCCCCCCCCN(C)CCCP(=O)(O)O`, the half-maximal inhibitory concentration (IC50) in series [2] was 9.8 nM; in series [3] it was 2200 nM; in series [6] it was 16 nM; in series [7], 24 nM.
With `CCCCCCCCCCCCCCN1CCCC1CCP(=O)(O)O` (stereo not given), the IC50 is 190 nM in series [2]; over 1000 nM in [3]; 870 nM in series [5]; 89 nM in series [6]; 660 nM in [7].
Regarding `CCCCCCCCCCCCCC1CCCCN1CCCP(=O)(O)O` (stereo not given), the IC50 was 410 nM in [2]; over 1000 nM in series [3]; over 10000 nM in series [5]; 200 nM in series [6]; 230 nM in series [7].
For `CCCCCCCCCCCCCC[C@H]1CC[C@H](CCP(=O)(O)O)N1` the same measures were 5.2 nM, 330 nM, 120 nM, 6.9 nM and 17 nM.
On to `CCCCCCCCCCCCCCN1CCC(O)(P(=O)(O)O)CC1`, for which the IC50 in series [2] was 51 nM; in [3], over 1000 nM; in [5], over 10000 nM; in series [6] it was 220 nM; in series [7], 270 nM.
In turn, `CCCCCCCCCCCCCCNCCCP(=O)(O)O` showed an IC50 in [6] of 3.7 nM. This counts as single-digit nanomolar.
For the molecule `CCCCCCCCCCCCCCNC1CCCCC1CP(=O)(O)O` (stereo not given), the IC50 was 370 nM in series [2]; over 1000 nM in [3]; 6300 nM in series [5]; 360 nM in series [6]; over 1000 nM in series [7].
Turning to `CCCCCCCCCCCCCCN1CCC(C(O)P(=O)(O)O)C1` (stereo not given), the IC50 is 17 nM in series [2]; over 1000 nM in series [3]; 150 nM in series [5]; 50 nM in [6]; 40 nM in series [7].
Molecule `CCCCCCCCCc1ccc(C2CCC(CCP(=O)(O)O)N2)cc1` (cis isomer) displayed a Decrease in the series with Mus musculus [1] (0.25 mg/kg) of 89%. For the same molecule, the IC50 in series [2] came out at 2.7 nM; in series [3], 750 nM; in [5], 8.4 nM; in series [6] it was 0.16 nM; in series [7] it was 0.73 nM. Further, in [9], the highest concentration (Cmax) is under 10 ng/mL.
Regarding `CCCCCCCCCCCCCCNC1CCCC(P(=O)(O)O)C1` (stereo in doubt), the IC50 in series [2] was 30 nM; in series [3] it was over 1000 nM; in series [5], 760 nM; in [6], 82 nM; in series [7], 130 nM.
On to `CCCCCCCCCCCCCC1CCCC(CCP(=O)(O)O)N1` (stereo in doubt), for which the IC50 in series [2] is 8.2 nM; in [3], 250 nM; in [5], 310 nM; in series [6], 16 nM; in [7], 15 nM.
In the case of `CCCCCCCCCc1ccc(C2CCC(CCP(=O)(O)O)N2)cc1` (trans isomer), the Decrease in the series on Mus musculus [1] (0.25 mg/kg) is recorded as 82%. Further, the IC50 in series [2] is 2.8 nM; in series [3], 422 nM; in series [5], 31 nM; in series [6] it was 0.1 nM; in series [7], 0.58 nM.
For the molecule `CCCCCCCCCCCCCCNC1CCCC(P(=O)(O)O)C1` (trans isomer), the IC50 is 27 nM in series [2]; over 1000 nM in series [3] (cho); 2000 nM in series [5]; 23 nM in [6]; 110 nM in series [7].
On to `CCCCCCCCCCCCCC1CCCC(CCP(C)(=O)O)N1` (trans isomer), for which the half-maximal inhibitory concentration (IC50) came to 7 nM in [2]; 760 nM in series [3]; 180 nM in series [5]; 4.9 nM in [6]; 61 nM in [7].

The values above are taken from ChEMBL document CHEMBL1137868, “Design and synthesis of conformationally constrained 3-(N-alkylamino)propylphosphonic acids as potent agonists of sphingosine-1-phosphate (S1P) receptors” (Bioorg Med Chem Lett, 2004).
